{"source": "ChEMBL document CHEMBL4819122", "about": "“Novel 4-(piperazin-1-yl)quinolin-2(1H)-one bearing thiazoles with antiproliferative activity through VEGFR-2-TK inhibition” (Bioorg Med Chem, 2021)", "key": {"HCT-15": {"tested_on": "HCT-15", "experiment": "Cytotoxicity against human HCT-15 assessed as growth inhibition at 10 uM by NCI protocol relative to control", "type": "functional", "conditions": "read-out: GI", "method_in_brief": "(§1)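 Run by NCI as a single-dose screen at 10 μM across the sixty-cell-line panel, which covers nine human tumour tissue types. The read-out is percent growth inhibition of treated cells relative to untreated cells.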"}, "OVCAR-8": {"tested_on": "OVCAR-8", "experiment": "Cytotoxicity against human OVCAR-8 assessed as growth inhibition at 10 uM by NCI protocol relative to control", "type": "functional", "conditions": "read-out: GI", "method_in_brief": "as §1"}, "NCI/ADR-RES": {"tested_on": "NCI/ADR-RES", "experiment": "Cytotoxicity against human NCl/ADR-RES assessed as growth inhibition at 10 uM by NCI protocol relative to control", "type": "functional", "conditions": "read-out: GI", "method_in_brief": "as §1"}, "A549": {"tested_on": "A549", "experiment": "Cytotoxicity against human A549 assessed as growth inhibition at 10 uM by NCI protocol relative to control", "type": "functional", "conditions": "read-out: GI", "method_in_brief": "as §1"}, "MOLT-4": {"tested_on": "MOLT-4", "experiment": "Cytotoxicity against human MOLT-4 assessed as growth inhibition at 10 uM by NCI protocol relative to control", "type": "functional", "conditions": "read-out: GI", "method_in_brief": "as §1"}, "SK-MEL-28": {"tested_on": "SK-MEL-28", "experiment": "Cytotoxicity against human SK-MEL-28 assessed as growth inhibition at 10 uM by NCI protocol relative to control", "type": "functional", "conditions": "read-out: GI", "method_in_brief": "as §1"}, "CCRF-CEM": {"tested_on": "CCRF-CEM", "experiment": "Cytotoxicity against human CCRF-CEM assessed as growth inhibition at 10 uM by NCI protocol relative to control", "type": "functional", "conditions": "read-out: GI", "method_in_brief": "as §1"}, "T47D": {"tested_on": "T47D", "experiment": "Cytotoxicity against human T47D cells assessed as reduction in cell viability after 3 hrs by MTT assay"}, "ACHN": {"tested_on": "ACHN", "experiment": "Cytotoxicity against human ACHN assessed as growth inhibition at 10 uM by NCI protocol relative to control", "type": "functional", "conditions": "read-out: GI", "method_in_brief": "as §1"}, "RXF 393": {"tested_on": "RXF 393", "experiment": "Cytotoxicity against human RXF 393 assessed as growth inhibition at 10 uM by NCI protocol relative to control", "type": "functional", "conditions": "read-out: GI", "method_in_brief": "as §1"}, "IGROV-1": {"tested_on": "IGROV-1", "experiment": "Cytotoxicity against human IGROVI assessed as growth inhibition at 10 uM by NCI protocol relative to control", "type": "functional", "conditions": "read-out: GI", "method_in_brief": "as §1"}, "TK-10": {"tested_on": "TK-10", "experiment": "Cytotoxicity against human TK-10 assessed as growth inhibition at 10 uM by NCI protocol relative to control", "type": "functional", "conditions": "read-out: GI", "method_in_brief": "(§2)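 Run by the NCI under its standard protocol: one dose of 10 μM against a sixty-line panel from nine human tumour tissues. Result given as percent growth inhibition of treated cells relative to untreated cells.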"}, "DU-145": {"tested_on": "DU-145", "experiment": "Cytotoxicity against human DU-145 assessed as growth inhibition at 10 uM by NCI protocol relative to control", "type": "functional", "conditions": "read-out: GI", "method_in_brief": "as §1"}, "MDA-MB-435": {"tested_on": "MDA-MB-435", "experiment": "Cytotoxicity against human MDA-MB-435 assessed as growth inhibition at 10 uM by NCI protocol relative to control", "type": "functional, cell-based", "method_in_brief": "as §1"}, "NCI-H522": {"tested_on": "NCI-H522", "experiment": "Cytotoxicity against human NCI-H522 assessed as growth inhibition at 10 uM by NCI protocol relative to control", "type": "functional", "conditions": "read-out: GI", "method_in_brief": "as §1"}, "UO-31": {"tested_on": "UO-31", "experiment": "Cytotoxicity against human UO31 assessed as growth inhibition at 10 uM by NCI protocol relative to control", "type": "functional", "conditions": "read-out: GI", "method_in_brief": "as §2"}, "NCI-H23": {"tested_on": "NCI-H23", "experiment": "Cytotoxicity against human NCI-H23 assessed as growth inhibition at 10 uM by NCI protocol relative to control", "type": "functional", "conditions": "read-out: GI", "method_in_brief": "as §1"}, "RPMI-8226": {"tested_on": "RPMI-8226", "experiment": "Cytotoxicity against human RPMI-8226 assessed as growth inhibition at 10 uM by NCI protocol relative to control", "type": "functional", "conditions": "read-out: GI", "method_in_brief": "as §1"}, "SK-MEL-5": {"tested_on": "SK-MEL-5", "experiment": "Cytotoxicity against human SK-MEL-5 assessed as growth inhibition at 10 uM by NCI protocol relative to control", "type": "functional", "conditions": "read-out: GI", "method_in_brief": "as §1"}, "HCT-116": {"tested_on": "HCT-116", "experiment": "Cytotoxicity against human HCT-116 assessed as growth inhibition at 10 uM by NCI protocol relative to control", "type": "functional", "conditions": "read-out: GI", "method_in_brief": "as §1"}, "A498": {"tested_on": "A498", "experiment": "Cytotoxicity against human A498 assessed as growth inhibition at 10 uM by NCI protocol relative to control", "type": "functional", "conditions": "read-out: GI", "method_in_brief": "as §1"}, "UACC-62": {"tested_on": "UACC-62", "experiment": "Cytotoxicity against human UACC-62 assessed as growth inhibition at 10 uM by NCI protocol relative to control", "type": "functional", "conditions": "read-out: GI", "method_in_brief": "as §2"}, "HCC 2998": {"tested_on": "HCC 2998", "experiment": "Cytotoxicity against human HCC-2998 assessed as growth inhibition at 10 uM by NCI protocol relative to control", "type": "functional", "conditions": "read-out: GI", "method_in_brief": "as §1"}, "CAKI-1": {"tested_on": "CAKI-1", "experiment": "Cytotoxicity against human Caki1 assessed as growth inhibition at 10 uM by NCI protocol relative to control", "type": "functional", "conditions": "read-out: GI", "method_in_brief": "as §1"}, "MDA-MB-468": {"tested_on": "MDA-MB-468", "experiment": "Cytotoxicity against human MDA-MB-468 assessed as growth inhibition at 10 uM by NCI protocol relative to control", "type": "functional", "conditions": "read-out: GI", "method_in_brief": "as §1"}, "Hs-578T": {"tested_on": "Hs-578T", "experiment": "Cytotoxicity against human HS 578T assessed as growth inhibition at 10 uM by NCI protocol relative to control", "type": "functional", "conditions": "read-out: GI", "method_in_brief": "as §1"}, "K562": {"tested_on": "K562", "experiment": "Cytotoxicity against human K-562 assessed as growth inhibition at 10 uM by NCI protocol relative to control", "type": "functional", "conditions": "read-out: GI", "method_in_brief": "as §1"}}, "note": "Activity calls are given as the source filed them. The rule behind the calls is not given here.", "data": [{"smiles": "COc1ccc(-c2csc(NC(=O)CN3CCN(c4cc(=O)[nH]c5ccc(F)cc45)CC3)n2)cc1", "values": [{"measurement": "inhibition of growth at 10 µM", "setting": "HCT-15", "result": 26.6, "unit": "%"}, {"measurement": "inhibition of growth at 10 µM", "setting": "OVCAR-8", "result": 17.2, "unit": "%"}, {"measurement": "inhibition of growth at 10 µM", "setting": "NCI/ADR-RES", "result": 20.5, "unit": "%"}, {"measurement": "inhibition of growth at 10 µM", "setting": "A549", "result": 29.5, "unit": "%"}, {"measurement": "inhibition of growth at 10 µM", "setting": "MOLT-4", "result": 46.7, "unit": "%"}, {"measurement": "inhibition of growth at 10 µM", "setting": "SK-MEL-28", "result": 13.7, "unit": "%"}, {"measurement": "inhibition of growth at 10 µM", "setting": "CCRF-CEM", "result": 29.8, "unit": "%"}, {"measurement": "IC50", "setting": "T47D", "result": 16.9, "unit": "µM"}, {"measurement": "inhibition of growth at 10 µM", "setting": "ACHN", "result": 27.7, "unit": "%"}, {"measurement": "inhibition of growth at 10 µM", "setting": "RXF 393", "result": 20.3, "unit": "%"}, {"measurement": "inhibition of growth at 10 µM", "setting": "IGROV-1", "result": 45.6, "unit": "%"}, {"measurement": "inhibition of growth at 10 µM", "setting": "TK-10", "result": 31.8, "unit": "%"}, {"measurement": "inhibition of growth at 10 µM", "setting": "DU-145", "result": 40, "unit": "%"}, {"measurement": "growth inhibition (GI)", "setting": "MDA-MB-435", "result": "inactive"}, {"measurement": "inhibition of growth at 10 µM", "setting": "NCI-H522", "result": 21.6, "unit": "%"}, {"measurement": "inhibition of growth at 10 µM", "setting": "UO-31", "result": 24.9, "unit": "%"}, {"measurement": "inhibition of growth at 10 µM", "setting": "NCI-H23", "result": 16.6, "unit": "%"}, {"measurement": "inhibition of growth at 10 µM", "setting": "RPMI-8226", "result": 40.9, "unit": "%"}, {"measurement": "inhibition of growth at 10 µM", "setting": "SK-MEL-5", "result": 25.4, "unit": "%"}, {"measurement": "inhibition of growth at 10 µM", "setting": "HCT-116", "result": 15.9, "unit": "%"}, {"measurement": "inhibition of growth at 10 µM", "setting": "A498", "result": 49.9, "unit": "%"}, {"measurement": "inhibition of growth at 10 µM", "setting": "UACC-62", "result": 28.1, "unit": "%"}, {"measurement": "inhibition of growth at 10 µM", "setting": "HCC 2998", "result": 15.8, "unit": "%"}, {"measurement": "inhibition of growth at 10 µM", "setting": "CAKI-1", "result": 46.8, "unit": "%"}, {"measurement": "inhibition of growth at 10 µM", "setting": "MDA-MB-468", "result": 32, "unit": "%"}, {"measurement": "inhibition of growth at 10 µM", "setting": "Hs-578T", "result": 32.9, "unit": "%"}, {"measurement": "inhibition of growth at 10 µM", "setting": "K562", "result": 30.1, "unit": "%"}]}]}
